For orientation: IC50 means the midpoint of a concentration-inhibition curve. A high value points to lower potency. As usually defined, the EC50 is the midpoint of the concentration-response curve. A higher EC50 goes with a less potent agent. By solubility is commonly meant how much of the substance goes into solution per volume. Higher therefore signals a readily soluble substance.

One series deals with B16. The series can be described thus: Cytotoxicity against mouse B16 cells by MTT assay. The class given is functional, cell-based. (Tetrazolium dyes change colour on reduction, which living cells bring about.)
The next series concerns L1210. The series can be described thus: Cytotoxicity against mouse L1210 cells by MTT assay. The class given is functional, cell-based.
For series [1], the system named is Mus musculus. Description: Toxicity in DBA2 mouse assessed as change in platelet count at 75 mg/kg, ip QD administered on alternate days for 17 days measured on day 23 relative to control. The following applies: in vivo, 408 h. More on the design: dose 75 mg/kg, route intraperitoneal. The class given is organism-based. A digest of the protocol: (§1)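 Healthy female DBA2 mice, 5–7 weeks old, five per group, received 75 mg/kg ip on days 1, 5, 9, 13 and 17. Vehicle was PET (PEG400/ethanol/Tween 80, 6:3:1), 5% glucose and DMSO, with final ethanol 15% and DMSO 10%. Controls received 100 µL vehicle. Body weight was measured every other day. At sacrifice on day 23, blood counts (hematocrit, WBC, granulocytes, platelets) and liver, kidney and spleen appearance and weight were assessed.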

Series [2] deals with Mus musculus. Description: Toxicity in DBA2 mouse assessed as change in color, weight and size in kidney at 75 mg/kg, ip QD administered on alternate days for 17 days measured on day 23 relative to control. The arrangement: dose 75 mg/kg, route intraperitoneal. The following applies: in vivo, 408 h. The class given is organism-based. A digest of the protocol:
as §1

Series [3] in a line: Ratio of EC50 for microtubule depolymerization in […] cells to IC50 for human MDA-MB-435 cells.
Series [4] is described as follows: Induction of microtubule depolymerization in […] cells for 18 hrs by indirect immunofluorescence microscopic analysis. The class given is cell-based. A digest of the protocol: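 Uses A-10 cells, a non-transformed line that arrests in interphase under microtubule-targeting agents. Cells were treated for 18 h and interphase microtubules were visualized by indirect immunofluorescence microscopy, with vehicle-treated controls. Depolymerization was screened at concentrations below 30 µM. For EC50, a range of concentrations was tested, and EC50 is the concentration causing 50% loss of cellular microtubules by microscopy.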

Series [5] relates to Mus musculus. The series can be described thus: Toxicity in DBA2 mouse assessed as change in granulocyte count at 75 mg/kg, ip QD administered on alternate days for 17 days measured on day 23 relative to control. The following applies: in vivo, 408 h. It counts as organism-based. More on the design: dose 75 mg/kg, route intraperitoneal. A digest of the protocol: as §1
For series [6], the system named is Mus musculus. The series can be described thus: Toxicity in DBA2 mouse assessed as change in white blood count at 75 mg/kg, ip QD administered on alternate days for 17 days measured on day 23 relative to control. It counts as organism-based. The settings on record: in vivo, 408 h. More on the design: dose 75 mg/kg, route intraperitoneal. A digest of the protocol:
as §1

Series [7] concerns Mus musculus. Description: Toxicity in DBA2 mouse assessed as change in color, weight and size in spleen at 75 mg/kg, ip QD administered on alternate days for 17 days measured on day 23 relative to control. The settings on record: in vivo, 408 h. The class given is organism-based. The arrangement: dose 75 mg/kg, route intraperitoneal. A digest of the protocol: as §1
Series [8] in a line: Solubility of the compound in water by multiscreen solubility. The class given is physicochemical. A digest of the protocol:
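Aqueous solubility was measured with a modified Multiscreen Solubility filter-plate protocol. The assay ceiling is 500 µM, and two independent experiments were run.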

Series [9] deals with Mus musculus. The series can be described thus: Toxicity in DBA2 mouse assessed as change in body weight at 75 mg/kg, ip QD administered on alternate days for 17 days measured on day 23 relative to control. It counts as organism-based. The settings on record: in vivo, 408 h. The arrangement: dose 75 mg/kg, route intraperitoneal. A digest of the protocol: as §1
For series [10], the system named is Mus musculus. The series can be described thus: Toxicity in DBA2 mouse assessed as change in color, weight and size in liver at 75 mg/kg, ip QD administered on alternate days for 17 days measured on day 23 relative to control. It counts as organism-based. More on the design: dose 75 mg/kg, route intraperitoneal. The settings on record: in vivo, 408 h. A digest of the protocol:
as §1

The test system of series [11] is Mus musculus. Description: Toxicity in DBA2 mouse assessed as change in hematocrit at 75 mg/kg, ip QD administered on alternate days for 17 days measured on day 23 relative to control. The class given is organism-based. The arrangement: dose 75 mg/kg, route intraperitoneal. The settings on record: in vivo, 408 h. A digest of the protocol:
as §1

≈ marks a conversion by molar mass, not a printed value.

For `COc1cc(/C(=C\c2ccccc2)C(C)=O)cc(OC)c1OC`, the results for the IC50 with B16 and in the series on L1210 were 25 µM and 5.4 µM, respectively.
For `COc1cc(/C(=C\c2ccc(C)cc2)C(C)=O)cc(OC)c1OC`, the Activity result in the series on Mus musculus [1], in the series on Mus musculus [2], in the series on Mus musculus [5], in the series with Mus musculus [6], with Mus musculus [7] and in the series on Mus musculus [9] was “Non-toxic” throughout. Besides, the Activity entry in the series on Mus musculus [10] and with Mus musculus [11] was “Non-toxic” throughout. Besides, the IC50 was found to be 2.9 µM with B16 and 0.36 µM with L1210. For the same compound, the Ratio in series [3] was 59. Also, the EC50 in series [4] worked out at 5.6 µM. Also, the concentration in solution in series [8] (solubility) came to 443 µM (≈ 145 µg/mL).
As to `COc1cc(/C(=C\c2cccc([N+](=O)[O-])c2)C(C)=O)cc(OC)c1OC`, the IC50 in the series on B16 was found to be 3.8 µM; in the series with L1210 it was 3.3 µM.
On the same counts, the results for `COc1cc(/C(=C\c2ccc(Cl)cc2)C(C)=O)cc(OC)c1OC` are 7.4 µM and 5 µM.
On the same counts, the results for `COc1cc(/C=C(/C(C)=O)c2cc(OC)c(OC)c(OC)c2)cc(OC)c1OC` are 23 µM and 7.2 µM.
For the compound `COc1ccc(/C=C(/C(C)=O)c2cc(OC)c(OC)c(OC)c2)cc1`, the half-inhibitory concentration (IC50) with B16 stood at 7.3 µM; in the series with L1210 it was 0.38 µM. Besides, in [3], the Ratio worked out at 53. Besides, a half-maximal response in series [4] (EC50) required 18.6 µM. Besides, in series [8], the solubility stood at 319 µM (≈ 109 µg/mL).
Consider `COc1cc(/C(=C\c2ccc([N+](=O)[O-])cc2)C(C)=O)cc(OC)c1OC`, for which the IC50 in the series with B16 and with L1210 was 18 µM each time.
In the case of `COc1ccc(/C=C(/C(C)=O)c2cc(OC)c(OC)c(OC)c2)cc1O[Si](C)(C)C(C)(C)C`, the figures for the IC50 with B16 and in the series on L1210 were 5.1 µM and 0.18 µM, respectively.
On the same counts, the results for `COc1cc(/C(=C\c2ccc(F)cc2)C(C)=O)cc(OC)c1OC` are 65 µM and 43 µM.
Regarding `COc1ccc(/C=C(/C(C)=O)c2cc(OC)c(OC)c(OC)c2)cc1OC`, the IC50 in the series with B16 amounted to 42 µM; with L1210 it was 37 µM.
On the same counts, the results for `COc1ccc(OC)c(/C=C(/C(C)=O)c2cc(OC)c(OC)c(OC)c2)c1` are 4 µM and 3.7 µM.
On the same counts, the results for `COc1cccc(/C=C(/C(C)=O)c2cc(OC)c(OC)c(OC)c2)c1` are 31 µM and 39 µM.
On the same counts, the results for `COc1cc(OC)c(/C=C(/C(C)=O)c2cc(OC)c(OC)c(OC)c2)c(OC)c1` are above 100 µM and 3.7 µM.
In the case of `COc1cc(/C(=C\c2ccc(C#N)cc2)C(C)=O)cc(OC)c1OC`, the IC50 in the series with B16 was 29 µM; in the series on L1210 it was 8 µM.
As to `COc1cc(/C(=C\c2ccc(Cl)c(Cl)c2)C(C)=O)cc(OC)c1OC`, the half-inhibitory concentration (IC50) in the series with B16 was found to be 6.4 µM; in the series with L1210 it was 4 µM.
On the same counts, the results for `COc1cc(/C(=C\c2ccc(Br)cc2)C(C)=O)cc(OC)c1OC` are 19 µM and 4 µM.
On the same counts, the results for `COc1ccccc1/C=C(/C(C)=O)c1cc(OC)c(OC)c(OC)c1` are 41 µM and 40 µM.
On the same counts, the results for `COc1ccc(/C=C(/C(C)=O)c2cc(OC)c(OC)c(OC)c2)cc1[N+](=O)[O-]` are 3.8 µM and 3.1 µM.
With `COc1cc(/C(=C\c2cccc(Br)c2)C(C)=O)cc(OC)c1OC`, the values for the IC50 with B16 and in the series on L1210 were 39 µM and 35 µM, respectively.

(Values after ChEMBL document CHEMBL1765023, “Acetyl analogs of combretastatin A-4: synthesis and biological studies” (Bioorg Med Chem, 2011).)
